{"data": "Measured values of several laboratories", "target": "Dual specificity protein kinase CLK4 (CLK4, Homo sapiens, UniProt Q9HAZ1)", "note": "Compare with care: the assays were run in different laboratories."}
{"Compound": "O=C(NCCCC1CCCCC1)c1ccc(CNC(=O)c2cnn(-c3ccccc3)c2C(F)(F)F)cc1", "read-out": "cell-free assay", "method": "competition with immobilised ligand", "concentration": "0.1 µM", "remaining binding [%]": 100}
{"Compound": "O=C(NCCCN1CCOCC1)c1ccc(Nc2nccc(-c3cc4ccccc4s3)n2)cc1", "read-out": "binding", "method": "competition with immobilised ligand", "concentration": "1 µM", "remaining binding [%]": 11}
{"Compound": "CNCc1ccccc1-c1csc([C@@H](C)Nc2nc(C)nc3cc(OC)c(OC)cc23)c1", "read-out": "cell-free assay", "method": "competition with immobilised ligand", "concentration": "1 µM", "remaining binding [%]": 100}
{"Compound": "Nc1ncc2c(n1)-c1c([nH]c3ccc(C#CC4CC4)cc13)CCCC2", "read-out": "binding", "method": "competition with immobilised ligand", "concentration": "1 µM", "remaining binding [%]": 76}
{"Compound": "c1cncc(-c2cccc(Nc3nccc(NC4CCCCC4)n3)c2)c1", "read-out": "binding", "method": "competition with immobilised ligand", "concentration": "10 µM", "remaining binding [%]": 1}
{"Compound": "CN(c1nccc(-c2cnn3ncccc23)n1)C1CC1", "read-out": "binding", "concentration": "1 µM", "remaining binding [%]": 70}
{"Compound": "O=C(Nc1c[nH]nc1C(=O)NC1CCNCC1)c1cc(F)cc(F)c1", "read-out": "binding", "method": "competition with immobilised ligand", "concentration": "1 µM", "remaining binding [%]": 75}
{"Compound": "C[C@@H]1CCN(c2nccc(-c3cnn4ncccc34)n2)C1", "read-out": "binding", "concentration": "1 µM", "remaining binding [%]": 12}
{"Compound": "CC1=C(C#N)C(c2ccc3c(c2)c(NC(=O)c2ccccc2C)nn3C)C(C#N)=C(C)N1", "read-out": "cell-free assay", "method": "competition with immobilised ligand", "concentration": "1 µM", "remaining binding [%]": 76}
{"Compound": "Cc1cnc(Nc2ccc(C(=O)N3CCC(N4CCCC4)CC3)cc2)nc1-c1cc2ccccc2s1", "read-out": "binding", "method": "competition with immobilised ligand", "concentration": "1 µM", "remaining binding [%]": 11}
{"Compound": "O=C1NC(c2ccccn2)Sc2ccccc21 (stereo not shown)", "read-out": "cell-free assay", "method": "competition with immobilised ligand", "concentration": "1 µM", "remaining binding [%]": 97}
{"Compound": "CNC(=O)[C@@H]1CC[C@@H](n2c(-c3ccc4cnccc4c3)nc3ccc(C(=O)NCc4cccc(C(N)=O)c4)cc32)C1", "read-out": "binding", "method": "competition with immobilised ligand", "concentration": "1 µM", "remaining binding [%]": 100}
{"Compound": "CN(C)c1nccc(-c2cnn3ncccc23)n1", "read-out": "binding", "concentration": "1 µM", "remaining binding [%]": 5.9}
{"Compound": "O=C(N1CCS(=O)(=O)CC1)N1C[C@H](c2ccc(OC(F)(F)F)cc2)C[C@H](c2nc(C3CC3)no2)C1", "read-out": "cell-free assay", "method": "competition with immobilised ligand", "concentration": "1 µM", "remaining binding [%]": 100}
{"Compound": "CC1CCCN1c1nccc(-c2cnn3ncccc23)n1 (stereo not shown)", "read-out": "binding", "concentration": "1 µM", "remaining binding [%]": 55}
{"Compound": "FC(F)(F)Oc1cccc(-c2cnc3ccc(-c4ccncc4)nn23)c1", "read-out": "cell-free assay", "method": "competition with immobilised ligand", "concentration": "5 µM", "remaining binding [%]": 7.8}
{"Compound": "c1cnn2ncc(-c3ccnc(N4CCC45COC5)n3)c2c1", "read-out": "binding", "concentration": "1 µM", "remaining binding [%]": 6.2}
{"Compound": "Cc1c(C(=O)O)cc(-c2ccc(C3CCNCC3)cc2)c2ccc(-c3ccc(C(F)(F)F)cc3)cc12", "read-out": "binding", "method": "competition with immobilised ligand", "concentration": "1 µM", "remaining binding [%]": 100}
{"Compound": "CN(C)c1ncc(F)c(-c2cnn3ncccc23)n1", "read-out": "binding", "concentration": "1 µM", "remaining binding [%]": 61}
{"Compound": "O=C(c1ccc(Nc2nccc(-c3cc4ccccc4s3)n2)cc1)N1CCC(N2CCCC2)CC1", "read-out": "binding", "method": "competition with immobilised ligand", "concentration": "1 µM", "remaining binding [%]": 27}
{"Compound": "N[C@H]1CCN(c2nccc(-c3cnn4ncccc34)n2)C1", "read-out": "binding", "concentration": "1 µM", "remaining binding [%]": 22}
{"Compound": "Cc1noc([C@H]2C[C@@H](c3ccc(C(F)(F)F)cc3)CN(C(=O)N3CCS(=O)(=O)C3)C2)n1", "read-out": "cell-free assay", "method": "competition with immobilised ligand", "concentration": "1 µM", "remaining binding [%]": 83}
